Source: ChEMBL document CHEMBL4402601, “Discovery of a Silicon-Containing Pan-Genotype Hepatitis C Virus NS5A Inhibitor” (J Med Chem, 2020)

Legend:
[1] = system: Hepatitis C virus; assay: Antiviral activity against Hepatitis C virus subtype 1a H77 subgenomic replicon expressing NS5A infected in human HuH7 cells assessed as reduction in viral replication incubated for 3 days by luciferase reporter gene assay; assay type: functional, organism-based, Hepacivirus hominis; details: subtype 1a H77, Huh-7, 72 h
Procedure, shortened: (§1)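 HCV replicon cell assay; inhibition of replication read as decrease in luciferase signal. Percent inhibition computed at each compound concentration; EC50 (pM) from nonlinear regression fit to a 4-parameter logistic equation. Values are means of triplicate wells, with each experiment run at least twice.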

[2] = system: Hepatitis C virus; assay: Resistance index, ratio of EC50 for Hepatitis C virus subtype 1a H77 subgenomic replicon expressing NS5A L31V mutant infected in human HuH7 cells to EC50 for Hepatitis C virus subtype 1a H77 subgenomic replicon expressing NS5A infected in human HuH7 cells; assay type: functional, Hepacivirus hominis
[3] = system: Hepatitis C virus; assay: Antiviral activity against Hepatitis C virus subtype 1a H77 subgenomic replicon expressing NS5A Y93H mutant infected in human HuH7 cells assessed as reduction in viral replication incubated for 3 days by luciferase reporter gene assay; assay type: functional, organism-based, Hepacivirus hominis; details: subtype 1a H77, Huh-7, 72 h
Procedure, shortened: (§2)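 NS5A resistance-associated variants introduced into GT1a-H77 or GT1b-Con1 replicons. In transient assays, each variant replicon was electroporated into a Huh-7-derived cell line. Inhibition measured as drop in luciferase signal. Percent inhibition computed per concentration; EC50 from 4-parameter logistic nonlinear fit. Fold resistance is variant EC50 relative to the matching reference replicon.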

[4] = system: Hepatitis C virus; assay: Resistance index, ratio of EC50 for Hepatitis C virus subtype 1b Con1 subgenomic replicon expressing NS5A P32L mutant infected in human HuH7 cells to EC50 for Hepatitis C virus subtype 1b Con1 subgenomic replicon expressing NS5A infected in human HuH7 cells; assay type: functional, Hepacivirus hominis
[5] = AUC (0 to infinity) in dog at 5 mg/kg, po by UPLC-MS/MS analysis; assay type: ADME, organism-based, Canis lupus familiaris; design: dose 5 mg/kg, route oral, time infinity; details: in vivo
[6] = Drug distribution in rat plasma at 10 mg/kg, po incubated for 3 hrs by UPLC-MS/MS analysis; assay type: ADME, organism-based
Procedure, shortened: (§3)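 Oral dosing in mice and rats; compound measured in plasma and liver by UPLC-MS/MS at each time point, n = 3 (mean ± SD). LPR is mean liver concentration divided by mean plasma concentration.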

[7] = Half life in mouse at 10 mg/kg, po by UPLC-MS/MS analysis; assay type: ADME, organism-based; details: in vivo
Procedure, shortened: (§4)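 Overnight-fasted mice given a single 10 mg/kg oral dose in 2:2:96 (v/v) alcohol : Tween 80 : glucose injection. Plasma levels by UPLC-MS/MS. Bioavailability derived against a 2 mg/kg iv arm using the same formulation diluted 2.5 times with 10% glucose injection.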

[8] = Half life in dog at 5 mg/kg, po by UPLC-MS/MS analysis; assay type: ADME, organism-based, Canis lupus familiaris; details: in vivo
[9] = Cmax in mouse at 10 mg/kg, po by UPLC-MS/MS analysis; assay type: ADME, organism-based; design: dose 10 mg/kg, route oral; details: in vivo; procedure, shortened: as §4
[10] = system: Hepatitis C virus; assay: Resistance index, ratio of EC50 for Hepatitis C virus subtype 1a H77 subgenomic replicon expressing NS5A Y93C mutant infected in human HuH7 cells to EC50 for Hepatitis C virus subtype 1a H77 subgenomic replicon expressing NS5A infected in human HuH7 cells; assay type: functional, Hepacivirus hominis
[11] = Drug distribution in rat liver at 10 mg/kg, po incubated for 8 hrs by UPLC-MS/MS analysis; assay type: ADME, organism-based; details: read-out: Drug uptake; procedure, shortened: as §3
[12] = system: Hepatitis C virus; assay: Antiviral activity against Hepatitis C virus subtype 1a H77 subgenomic replicon expressing NS5A M28T mutant infected in human HuH7 cells assessed as reduction in viral replication incubated for 3 days by luciferase reporter gene assay; assay type: functional, organism-based, Hepacivirus hominis; details: subtype 1a H77, Huh-7, 72 h; procedure, shortened: as §2
[13] = system: Hepatitis C virus; assay: Antiviral activity against Hepatitis C virus subtype 1a H77 subgenomic replicon expressing NS5A Q30K mutant infected in human HuH7 cells assessed as reduction in viral replication incubated for 3 days by luciferase reporter gene assay; assay type: functional, organism-based, Hepacivirus hominis; details: subtype 1a H77, Huh-7, 72 h; procedure, shortened: as §2
[14] = Ratio of drug distribution in mouse liver to drug distribution in mouse plasma measured after 0.5 hrs by UPLC-MS/MS analysis; assay type: ADME, cell-free; procedure, shortened: as §3
[15] = Metabolic stability in mouse liver microsomes assessed as compound remaining at 1 uM incubated for 60 mins by UPLC-MS/MS analysis; assay type: ADME, Microsome; details: read-out: Stability
Procedure, shortened: (§5)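 Pooled mouse, rat or human liver microsomes (0.5 mg/mL) with 1 μM compound, 1 mM NADPH, 5 mM MgCl₂ and 100 mM potassium phosphate pH 7.4. Pre-incubated 5 min at 37 °C, started with NADPH, then run 60 min at 37 °C. Quenched with ice-cold acetonitrile containing internal standard; parent remaining measured by UPLC-MS/MS.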

[16] = Drug distribution in rat liver at 10 mg/kg, po incubated for 3 hrs by UPLC-MS/MS analysis; assay type: ADME, organism-based; details: read-out: Drug uptake; procedure, shortened: as §3
[17] = system: Hepatitis C virus; assay: Resistance index, ratio of EC50 for Hepatitis C virus subtype 1a H77 subgenomic replicon expressing NS5A Y93H mutant infected in human HuH7 cells to EC50 for Hepatitis C virus subtype 1a H77 subgenomic replicon expressing NS5A infected in human HuH7 cells; assay type: functional, Hepacivirus hominis
[18] = AUC (0 to 48 hrs) in dog at 5 mg/kg, po by UPLC-MS/MS analysis; assay type: ADME, organism-based, Canis lupus familiaris; design: time < 48 hr, dose 5 mg/kg, route oral; details: in vivo
[19] = system: Hepatitis C virus; assay: Antiviral activity against Hepatitis C virus subtype 1a H77 subgenomic replicon expressing NS5A L31M mutant infected in human HuH7 cells assessed as reduction in viral replication incubated for 3 days by luciferase reporter gene assay; assay type: functional, organism-based, Hepacivirus hominis; details: subtype 1a H77, Huh-7, 72 h; procedure, shortened: as §2
[20] = system: Hepatitis C virus; assay: Resistance index, ratio of EC50 for Hepatitis C virus subtype 1b Con1 subgenomic replicon expressing NS5A L31W mutant infected in human HuH7 cells to EC50 for Hepatitis C virus subtype 1b Con1 subgenomic replicon expressing NS5A infected in human HuH7 cells; assay type: functional, Hepacivirus hominis
[21] = system: Hepatitis C virus; assay: Antiviral activity against Hepatitis C virus subtype 1b Con1 replicon expressing NS5A L31V mutant infected in human HuH7 cells assessed as reduction in viral replication incubated for 3 days by luciferase reporter gene assay; assay type: functional, organism-based, Hepacivirus hominis; details: subtype 1b Con1, Huh-7, 72 h; procedure, shortened: as §2
[22] = Toxicity in mouse assessed as abnormality on organs at 300 mg/kg, po administered for 14 days and measured on day 14; assay type: organism-based; details: in vivo, 336 h
Procedure, shortened: (§6)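 Mice randomised after acclimation into two groups of 5 males and 5 females. Compound at 300 mg/kg or vehicle alone given once daily by oral gavage for 14 days. Clinical signs observed daily. Body weight and food intake recorded on day 1, then twice weekly. Animals killed after the 14th dose.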

[23] = Toxicity in mouse assessed as increase in cholesterol level at 300 mg/kg, po administered for 14 days and measured on day 14; assay type: organism-based; details: in vivo, 336 h; procedure, shortened: as §6
[24] = Cytotoxicity against human HuH7 cells assessed as reduction in cell viability incubated for 3 days by luciferase reporter gene assay; assay type: cell-based, Huh-7
[25] = system: Hepatitis C virus; assay: Antiviral activity against Hepatitis C virus subtype 1b Con1 subgenomic replicon expressing NS5A infected in human HuH7 cells assessed as reduction in viral replication incubated for 3 days by luciferase reporter gene assay; assay type: functional, organism-based, Hepacivirus hominis; details: subtype 1b Con1, Huh-7, 72 h; procedure, shortened: as §1
[26] = Metabolic stability in human liver microsomes assessed as compound remaining at 1 uM incubated for 60 mins by UPLC-MS/MS analysis; assay type: ADME, Microsome; details: read-out: Stability; procedure, shortened: as §5
[27] = Drug distribution in rat liver at 10 mg/kg, po incubated for 0.5 hrs by UPLC-MS/MS analysis; assay type: ADME, organism-based; details: read-out: Drug uptake; procedure, shortened: as §3
[28] = system: Hepatitis C virus; assay: Resistance index, ratio of EC50 for Hepatitis C virus subtype 1a H77 subgenomic replicon expressing NS5A Y93N mutant infected in human HuH7 cells to EC50 for Hepatitis C virus subtype 1a H77 subgenomic replicon expressing NS5A infected in human HuH7 cells; assay type: functional, Hepacivirus hominis

In the case of `COC(=O)N[C@H](C(=O)N1CCC[C@H]1C(=O)Nc1ccc([C@@H]2CC[C@@H](c3ccc(NC(=O)[C@@H]4CCCN4C(=O)[C@@H](NC(=O)OC)[C@@H](C)OC)cc3)N2c2cc(F)c(N3CC[Si](C)(C)CC3)c(F)c2)cc1)[C@@H](C)OC`, the EC50 [1] is reported as 0.0012 nM, the “Ratio EC50” value [2] is reported as 23 and the EC50 [3] is reported as > 1 nM. The “Ratio EC50” value [4] was 1, the AUC [5] was 10.1 µg·h/mL and the concentration at 3 h [6] was 0.0452 µg/mL. It also gave a half-life [7] of 8 h, a half-life [8] of 21.2 h and a Cmax [9] of 0.454 µg/mL. The “Ratio EC50” value [10] was >203, the concentration at 8 h [11] was 293 ng/g and the EC50 [12] was 0.00237 nM. The EC50 [13] was 0.0375 nM, the Kp at 0.5 h [14] was 8.8 and the remaining at 1 h, 1 µM [15] was 60.4%. The concentration at 3 h [16] was 1110 ng/g, the “Ratio EC50” value [17] was >833 and the AUC [18] was 8.02 µg·h/mL. The EC50 [19] was 0.0122 nM, the “Ratio EC50” value [20] was 11.4 and the EC50 [21] was 0.00381 nM. The Activity [22] was “Non-Toxic”, the Activity [23] was “Non-Toxic” and the CC50 at 72 h [24] was > 50000 nM. For the same molecule, the EC50 [25] was 0.0017 nM, the remaining at 1 h, 1 µM [26] was 80.9% and the concentration at 0.5 h [27] was 359 ng/g. The “Ratio EC50” value [28] was >203.
